Measurements taken from ChEMBL document CHEMBL3860041, “Synthesis, biological evaluation and molecular modeling study of some new methoxylated 2-benzylthio-quinazoline-4(3H)-ones as nonclassical antifolates” (Bioorg Med Chem Lett, 2016).

Tests used:
Assay type in all cases: functional
[1] = Growth inhibition of human HL-60(TB) cells at 10 uM after 48 hrs by SRB assay relative to control; conditions: HL-60, 48 h, read-out: GI
Outline: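 NCI disease-oriented human tumour cell line screen: primary single-dose assay at 10 μM across the full 60-cell-line panel spanning nine tumour subpanels.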

[2] = Growth inhibition of human MOLT4 cells at 10 uM after 48 hrs by SRB assay relative to control; conditions: MOLT-4, 48 h, read-out: GI
Outline: (§1)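 NCI 60-cell-line panel, nine tumor subpanels; compounds tested at a single dose of 10 μM in the primary screen.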

[3] = Growth inhibition of human RPMI8226 cells at 10 uM after 48 hrs by SRB assay relative to control; conditions: RPMI-8226, 48 h, read-out: GI; outline: as §1
[4] = Growth inhibition of human SR cells at 10 uM after 48 hrs by SRB assay relative to control; conditions: read-out: GI
Outline: (§2)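 Primary screen across the full NCI 60 human tumour cell line panel, which covers nine tumour subpanels. A single dose of 10 μM was applied to each line, and growth was recorded for each cell line.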

[5] = Growth inhibition of human A549 cells at 10 uM after 48 hrs by SRB assay relative to control; conditions: A549, 48 h, read-out: GI; outline: as §1
[6] = Growth inhibition of human HOP62 cells at 10 uM after 48 hrs by SRB assay relative to control; conditions: HOP-62, 48 h, read-out: GI; outline: as §1
[7] = Growth inhibition of human HOP92 cells at 10 uM after 48 hrs by SRB assay relative to control; conditions: HOP-92, 48 h, read-out: GI; outline: as §1
[8] = Growth inhibition of human NCI-322M cells at 10 uM after 48 hrs by SRB assay relative to control; conditions: read-out: GI; outline: as §1
[9] = Growth inhibition of human NCI-H460 cells at 10 uM after 48 hrs by SRB assay relative to control; conditions: NCI-H460, 48 h, read-out: GI; outline: as §1
[10] = Growth inhibition of human HCC2998 cells at 10 uM after 48 hrs by SRB assay relative to control; conditions: HCC 2998, 48 h, read-out: GI; outline: as §1
[11] = Growth inhibition of human SF295 cells at 10 uM after 48 hrs by SRB assay relative to control; conditions: SF-295, 48 h, read-out: GI; outline: as §1
[12] = Growth inhibition of human U251 cells at 10 uM after 48 hrs by SRB assay relative to control; conditions: U-251, 48 h, read-out: GI; outline: as §2
[13] = Growth inhibition of human LOXIMVI cells at 10 uM after 48 hrs by SRB assay relative to control; conditions: LOX IMVI, read-out: GI; outline: as §1
[14] = Growth inhibition of human MALME-3M cells at 10 uM after 48 hrs by SRB assay relative to control; conditions: read-out: GI; outline: as §1
[15] = Growth inhibition of human M14 cells at 10 uM after 48 hrs by SRB assay relative to control; conditions: M14, 48 h, read-out: GI; outline: as §1
[16] = Growth inhibition of human UACC257 cells at 10 uM after 48 hrs by SRB assay relative to control; conditions: UACC-257, 48 h, read-out: GI; outline: as §2
[17] = Growth inhibition of human UACC62 cells at 10 uM after 48 hrs by SRB assay relative to control; conditions: UACC-62, 48 h, read-out: GI; outline: as §2
[18] = Growth inhibition of human 786-0 cells at 10 uM after 48 hrs by SRB assay relative to control; conditions: 786-0, 48 h, read-out: GI; outline: as §1
[19] = Growth inhibition of human ACHN cells at 10 uM after 48 hrs by SRB assay relative to control; conditions: read-out: GI; outline: as §1
[20] = Growth inhibition of human Caki1 cells at 10 uM after 48 hrs by SRB assay relative to control; conditions: CAKI-1, 48 h, read-out: GI; outline: as §1
[21] = Growth inhibition of human RXF393 cells at 10 uM after 48 hrs by SRB assay relative to control; conditions: RXF 393, 48 h, read-out: GI; outline: as §1
[22] = Growth inhibition of human UO31 cells at 10 uM after 48 hrs by SRB assay relative to control; conditions: UO-31, 48 h, read-out: GI; outline: as §2
[23] = Growth inhibition of human PC3 cells at 10 uM after 48 hrs by SRB assay relative to control; conditions: PC-3, 48 h, read-out: GI; outline: as §1
[24] = Growth inhibition of human MCF7 cells at 10 uM after 48 hrs by SRB assay relative to control; conditions: MCF7, 48 h, read-out: GI; outline: as §1
[25] = Growth inhibition of human T47D cells at 10 uM after 48 hrs by SRB assay relative to control; conditions: read-out: GI; outline: as §2
[26] = tested on: Cancer cell lines; assay: Potency index, ratio of 5-fluorouracil GI50 to compound GI50 for human ovarian cancer cells
Outline: (§3)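 GI50 for each cell line came from NCI panel testing over a 5-log dose range, with 5-fluorouracil tested alongside as the reference drug. The index relates the 5-fluorouracil GI50 to the compound GI50 within each tumour subpanel.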

[27] = tested on: Melanoma cell; assay: Potency index, ratio of 5-fluorouracil GI50 to compound GI50 for human melanoma cells; outline: as §3
[28] = tested on: Cancer cell lines; assay: Potency index, ratio of 5-fluorouracil GI50 to compound GI50 for human CNS cancer cells; outline: as §3
[29] = tested on: Cancer cell lines; assay: Potency index, ratio of 5-fluorouracil GI50 to compound GI50 for human colon cancer cells; outline: as §3
[30] = tested on: Cancer cell lines; assay: Potency index, ratio of 5-fluorouracil GI50 to compound GI50 for human non-small cell lung cancer cells; outline: as §3
[31] = Growth inhibition of human CNS cancer cells after 48 hrs by SRB assay; conditions: Cancer cell lines
Outline: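 Five-log dose range against NCI tumor cell lines, monitoring GI50, TGI and LC50 for each cell line; MG-MID values derived across the panel; 5-fluorouracil positive control.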

[32] = Growth inhibition of human leukemia cells after 48 hrs by SRB assay; conditions: Leukemia cell; for CC50: read-out: LC50 (the source's name)
Outline: (§4)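 Follow-up NCI panel testing over a 5-log dose range for each cell line. GI50, TGI and LC50 were monitored, with 5-fluorouracil run as the positive control. Values are grouped by tumour subpanel.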

[33] = Growth inhibition of human melanoma cells after 48 hrs by SRB assay; conditions: Melanoma cell; outline: as §4
[34] = Growth inhibition of human ovarian cancer cells after 48 hrs by SRB assay; conditions: Cancer cell lines; outline: as §4
[35] = Growth inhibition of human renal cancer cells after 48 hrs by SRB assay; conditions: Cancer cell lines; outline: as §4
[36] = Growth inhibition of human breast cancer cells after 48 hrs by SRB assay; conditions: Cancer cell lines; outline: as §4

COc1cc2nc(SCc3cc(OC)c(OC)c(OC)c3)n(Cc3ccccc3)c(=O)c2cc1OC
inhibition of growth at 10 µM [1]: 88.1%
inhibition of growth at 10 µM [2]: 83.3%
inhibition of growth at 10 µM [3]: 45.3%
inhibition of growth at 10 µM [4]: 93.8%
inhibition of growth at 10 µM [5]: 63.2%
inhibition of growth at 10 µM [6]: 58.6%
inhibition of growth at 10 µM [7]: 37.4%
inhibition of growth at 10 µM [8]: 54.6%
inhibition of growth at 10 µM [9]: 77.7%
inhibition of growth at 10 µM [10]: 59.2%
inhibition of growth at 10 µM [11]: 80.3%
inhibition of growth at 10 µM [12]: 71%
inhibition of growth at 10 µM [13]: 62.3%
inhibition of growth at 10 µM [14]: 78.1%
inhibition of growth at 10 µM [15]: 85.2%
inhibition of growth at 10 µM [16]: 36.7%
inhibition of growth at 10 µM [17]: 76.6%
inhibition of growth at 10 µM [18]: 63.3%
inhibition of growth at 10 µM [19]: 60.8%
inhibition of growth at 10 µM [20]: 74.3%
inhibition of growth at 10 µM [21]: 95.5%
inhibition of growth at 10 µM [22]: 65.3%
inhibition of growth at 10 µM [23]: 51.2%
inhibition of growth at 10 µM [24]: 89.9%
inhibition of growth at 10 µM [25]: 64.1%
RatioGI50 [26]: 2 - 10
RatioGI50 [27]: 2 - 10
RatioGI50 [28]: 2 - 10
RatioGI50 [29]: 2 - 10
RatioGI50 [30]: 2 - 10
GI50 [31]: 3.4 µM
LC50 (lethal concentration, 50% net cell kill) [31]: 80.6 µM
TGI [31]: 24.5 µM
GI50 [32]: 1900 nM
TGI [32]: > 100 µM
CC50 [32]: > 100 µM
GI50 [33]: 2.6 µM
LC50 [33]: 78.7 µM
TGI [33]: 45.9 µM
GI50 [34]: 6.4 µM
LC50 (50% lethal concentration) [34]: > 100 µM
TGI [34]: 62.7 µM
GI50 [35]: 4.7 µM
LC50 [35]: 85.7 µM
TGI [35]: 49.1 µM
GI50 [36]: 2500 nM
LC50 [36]: 99.3 µM
TGI [36]: 47.4 µM

COc1cc(CSc2nc3ccc(Cl)cc3c(=O)n2Cc2ccccc2)cc(OC)c1OC
inhibition of growth at 10 µM [1]: 85.4%
inhibition of growth at 10 µM [2]: 70.6%
inhibition of growth at 10 µM [3]: 31.3%
inhibition of growth at 10 µM [4]: 76.9%
inhibition of growth at 10 µM [5]: 57.8%
inhibition of growth at 10 µM [6]: 62.3%
inhibition of growth at 10 µM [7]: 28.7%
inhibition of growth at 10 µM [8]: 52.5%
inhibition of growth at 10 µM [9]: 79.5%
inhibition of growth at 10 µM [10]: 50%
inhibition of growth at 10 µM [11]: 71.1%
inhibition of growth at 10 µM [12]: 67.2%
inhibition of growth at 10 µM [13]: 60.7%
inhibition of growth at 10 µM [14]: 61.2%
inhibition of growth at 10 µM [15]: 64.7%
inhibition of growth at 10 µM [16]: 53.5%
inhibition of growth at 10 µM [17]: 84.8%
inhibition of growth at 10 µM [18]: 56.6%
inhibition of growth at 10 µM [19]: 59.7%
inhibition of growth at 10 µM [20]: 73.3%
inhibition of growth at 10 µM [21]: 86.9%
inhibition of growth at 10 µM [22]: 72.9%
inhibition of growth at 10 µM [23]: 44.9%
inhibition of growth at 10 µM [24]: 85.7%
inhibition of growth at 10 µM [25]: 66.1%
RatioGI50 [26]: 2 - 10
RatioGI50 [27]: 2 - 10
RatioGI50 [28]: 2 - 10
RatioGI50 [29]: 2 - 10
RatioGI50 [30]: 2 - 10
GI50 [31]: 4.2 µM
LC50 (lethal concentration, 50% net cell kill) [31]: 81.8 µM
TGI [31]: 49.8 µM
GI50 [32]: 3000 nM
TGI [32]: 87.9 µM
CC50 [32]: > 100 µM
GI50 [33]: 4.4 µM
LC50 [33]: 98.9 µM
TGI [33]: 55.2 µM
GI50 [34]: 5.2 µM
LC50 (50% lethal concentration) [34]: > 100 µM
TGI [34]: 75.6 µM
GI50 [35]: 4.4 µM
LC50 [35]: 96.5 µM
TGI [35]: 52.3 µM
GI50 [36]: 3300 nM
LC50 [36]: > 100 µM
TGI [36]: 59.1 µM

COc1cc(CSc2nc3ccc(C)cc3c(=O)n2Cc2ccccc2)cc(OC)c1OC
inhibition of growth at 10 µM [1]: 83%
inhibition of growth at 10 µM [2]: 69.2%
inhibition of growth at 10 µM [3]: 46%
inhibition of growth at 10 µM [4]: 82%
inhibition of growth at 10 µM [5]: 60%
inhibition of growth at 10 µM [6]: 60%
inhibition of growth at 10 µM [7]: 43.4%
inhibition of growth at 10 µM [8]: 53.8%
inhibition of growth at 10 µM [9]: 82.3%
inhibition of growth at 10 µM [10]: 57%
inhibition of growth at 10 µM [11]: 69%
inhibition of growth at 10 µM [12]: 67%
inhibition of growth at 10 µM [13]: 60.2%
inhibition of growth at 10 µM [14]: 70%
inhibition of growth at 10 µM [15]: 64.4%
inhibition of growth at 10 µM [16]: 52.6%
inhibition of growth at 10 µM [17]: 78.6%
inhibition of growth at 10 µM [18]: 53.2%
inhibition of growth at 10 µM [19]: 53.3%
inhibition of growth at 10 µM [20]: 71.3%
inhibition of growth at 10 µM [22]: 68%
inhibition of growth at 10 µM [23]: 54.1%
inhibition of growth at 10 µM [24]: 82%
inhibition of growth at 10 µM [25]: 65.9%
RatioGI50 [26]: 10
RatioGI50 [27]: 10
RatioGI50 [28]: 10
RatioGI50 [29]: 10
RatioGI50 [30]: 10
GI50 [31]: 3.5 µM
LC50 (lethal concentration, 50% net cell kill) [31]: 81.9 µM
TGI [31]: 46.7 µM
GI50 [32]: 2400 nM
TGI [32]: 85.2 µM
CC50 [32]: > 100 µM
GI50 [33]: 3.2 µM
LC50 [33]: > 100 µM
TGI [33]: 58.4 µM
GI50 [34]: 3.3 µM
LC50 (50% lethal concentration) [34]: 92.7 µM
TGI [34]: 57.6 µM
GI50 [35]: 4.3 µM
LC50 [35]: 97.9 µM
TGI [35]: 61.4 µM
GI50 [36]: 2800 nM
LC50 [36]: > 100 µM
TGI [36]: 47.5 µM
